Test results from paper PMC3060938 (Clinical cancer research : an official journal of the …, 2011).
Where “and” joins values, the source holds several entries; their conditions need not be identical. Identical values can stand only once.

Columns and labels:
HSP90 [1] = test: Western blotting of HSP72, CDK4 and ERBB2 in paired tumor biopsies; type: in vivo, human
How it was run: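 Tumour biopsies were taken before and 24 h after the first weekly 1-h IV dose, snap frozen and stored at −80 °C; five paired biopsies per cohort were planned. Lysates were western blotted for HSP72, CDK4 and ERBB2, with GAPDH loading control and HT29 positive control. Each band was scored 0-5 against pre-treatment; a one-point change counted. Signature: HSP72 induction plus CDK4 and/or ERBB2 depletion. Two blinded assessors verified results.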

[2] = Phase I dose escalation of weekly IV 17-DMAG: toxicity; type: in vivo, human
How it was run: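 Weekly 1-h IV infusion, continuous, in 4-week cycles, of drug diluted to 0.1-1.0 mg/mL in 0.9% saline or 5% dextrose. Accelerated titration escalation from 2.5 mg/m2, up to 106 mg/m2. AEs graded by NCI-CTCAE v3.0. DLT assessed over the first 28 days. Cohorts expanded to 6 after DLT. MAD defined as ≥2/6 with DLT; MTD as the prior level with ≤1/6.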

HSP72 = HSP72 in PBMC and plasma by ELISA; type: in vivo, human
How it was run: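 Human patients with advanced solid tumours received a weekly 1-h IV infusion of the test compound, given at 0.1-1.0 mg/mL in 0.9% saline or 5% dextrose. Blood was drawn pre-dose and 24 h post-dose. PBMC were Ficoll-Hypaque separated and stored at −80 °C. HSP72 was measured in PBMC (fmole/μg protein) and plasma (fmole/ml). Each cohort's mean change was compared with the first cohort's by one-tailed t-test (p ≤ 0.05).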

[3] = Plasma pharmacokinetics of 17-DMAG by HPLC-MS, non-compartmental analysis; type: in vivo, human
How it was run: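 Sampled in course 1: pre-dose, at 30 and 60 min into the 1-h infusion, then 5 min to 96 h after infusion end. Heparinised blood held on ice, spun 252g for 5 min at 4°C, plasma kept at −80°C. Drug measured by validated HPLC-MS. Non-compartmental analysis with constant infusion input. Dose proportionality of AUC and Cmax assessed by linear regression.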

[4] = tested on: NCI 60 human tumor cell line panel; conditions: read-out: Mean IC50, no reference given; cited from earlier work
advanced solid tumors = test: Tumor response; type: in vivo, human
HSP90 [5] = test: Western blotting of HSP72, CDK4 and LCK in patients' PBMC; type: in vivo, human
How it was run: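 Blood drawn pre-dose, at end of infusion and 1, 8, 24, 48 and 96 h post-dose, plus 24 h after the fifth weekly infusion. PBMC isolated by Ficoll-Hypaque and stored at −80°C. Lysates blotted for HSP72, CDK4 and LCK, with GAPDH as loading control. Each time-point visually compared with pre-treatment and scored 0-5 against a positive control.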

CO[C@H]1/C=C\C=C(/C)C(=O)NC2=CC(=O)C(NCCN(C)C)=C(C[C@@H](C)C[C@H](OC)[C@H](O)[C@@H](C)/C=C(\C)[C@@H]1OC(N)=O)C2=O [17-DMAG, 17-dimethylaminoethylamino-17-demethoxygeldanamycin]
HSP90 inhibition in tumor (HSP90 [1]; 106 mg/m^2, single set of samples): confirmed | Patients with HSP90 inhibition detected in tumor (HSP90 [1]; 24 hrs after 80mg/m^2): 3/5 | Tumors with HSP72 induced (HSP90 [1]; 24 hrs after 80mg/m^2): 4/5 | Tumors with client protein depletion (CDK4 or ERBB2) (HSP90 [1]; 24 hrs after 80mg/m^2): 3/5 | Treatment related death ([2]; 106mg/m^2): one treatment related death | Patients with dose limiting toxicity (DLT) ([2]; 106 mg/m^2 weekly IV): 2/4 | ALP (hepatic), adverse events related to 17-DMAG ([2]; Grade 1): 2 | ALT (hepatic), adverse events related to 17-DMAG ([2]; Grade 1): 2 | AST (hepatic), adverse events related to 17-DMAG ([2]; Grade 1): 4 | Alopecia, adverse events related to 17-DMAG ([2]; Grade 1): 2 | Anorexia, adverse events related to 17-DMAG ([2]; Grade 1): 1 | Blurred vision, adverse events related to 17-DMAG ([2]; Grade 1): 2 | Dehydration, adverse events related to 17-DMAG ([2]; Grade 1): 1 | Depression, adverse events related to 17-DMAG ([2]; Grade 1): 1 | Diarrhea, adverse events related to 17-DMAG ([2]; Grade 1): 5 | Dizziness, adverse events related to 17-DMAG ([2]; Grade 1): 1 | Dry eye, adverse events related to 17-DMAG ([2]; Grade 1): 1 | Dry mouth, adverse events related to 17-DMAG ([2]; Grade 1): 3 | Eosinophilia, adverse events related to 17-DMAG ([2]; Grade 1): 1 | Fever, adverse events related to 17-DMAG ([2]; Grade 1): 2 | Hand foot syndrome, adverse events related to 17-DMAG ([2]; Grade 1): 1 | Heartburn, adverse events related to 17-DMAG ([2]; Grade 1): 1 | High protein, adverse events related to 17-DMAG ([2]; Grade 1): 1 | Hypergylcaemia, adverse events related to 17-DMAG ([2]; Grade 1): 2 | Hypertension, adverse events related to 17-DMAG ([2]; Grade 1): 3 | Hyperuricaemia, adverse events related to 17-DMAG ([2]; Grade 1): 1 | Hypocalcaemia, adverse events related to 17-DMAG ([2]; Grade 1): 1 | Hypokalaemia, adverse events related to 17-DMAG ([2]; Grade 1): 2 | Hyponatraemia, adverse events related to 17-DMAG ([2]; Grade 1): 3 | Limb edema, adverse events related to 17-DMAG ([2]; Grade 1): 2 | Low eosinophils, adverse events related to 17-DMAG ([2]; Grade 1): 1 | Low hematocrit, adverse events related to 17-DMAG ([2]; Grade 1): 1 | Low red cell count, adverse events related to 17-DMAG ([2]; Grade 1): 1 | Low urea, adverse events related to 17-DMAG ([2]; Grade 1): 1 | Lymphopenia, adverse events related to 17-DMAG ([2]; Grade 1): 2 | Muscle spasm, adverse events related to 17-DMAG ([2]; Grade 1): 1 | Nausea, adverse events related to 17-DMAG ([2]; Grade 1): 5 | Neuropathy, adverse events related to 17-DMAG ([2]; Grade 1): 1 | Nightmares, adverse events related to 17-DMAG ([2]; Grade 1): 1 | Ocular surface disease, adverse events related to 17-DMAG ([2]; Grade 1): 2 | Oliguria, adverse events related to 17-DMAG ([2]; Grade 1): 1 | Pain, Abdomen, adverse events related to 17-DMAG ([2]; Grade 1): 1 | Pain, Headache, adverse events related to 17-DMAG ([2]; Grade 1): 1 | Pain, Joint, adverse events related to 17-DMAG ([2]; Grade 1): 5 | Pain, Limb, adverse events related to 17-DMAG ([2]; Grade 1): 1 | Pain, Myalgia, adverse events related to 17-DMAG ([2]; Grade 1): 2 | Proteinuria, adverse events related to 17-DMAG ([2]; Grade 1): 3 | Raised CK, adverse events related to 17-DMAG ([2]; Grade 1): 1 | Raised amylase, adverse events related to 17-DMAG ([2]; Grade 1): 1 | Raised bilirubin (hepatic), adverse events related to 17-DMAG ([2]; Grade 1): 1 | Raised leucocytes, adverse events related to 17-DMAG ([2]; Grade 1): 1 | Raised neutrophils, adverse events related to 17-DMAG ([2]; Grade 1): 2 | Rash, adverse events related to 17-DMAG ([2]; Grade 1): 1 | Sinus tachycardia, adverse events related to 17-DMAG ([2]; Grade 1): 1 | Thrombocytopenia, adverse events related to 17-DMAG ([2]; Grade 1): 3 | Vivid dreams, adverse events related to 17-DMAG ([2]; Grade 1): 1 | Voice change, adverse events related to 17-DMAG ([2]; Grade 1): 1 | Vomiting, adverse events related to 17-DMAG ([2]; Grade 1): 2 | Weight loss, adverse events related to 17-DMAG ([2]; Grade 1): 1 | ALP (hepatic), adverse events related to 17-DMAG ([2]; Grade 2): 1 | ALT (hepatic), adverse events related to 17-DMAG ([2]; Grade 2): 1 | Anorexia, adverse events related to 17-DMAG ([2]; Grade 2): 1 | Blurred vision, adverse events related to 17-DMAG ([2]; Grade 2): 2 | Diarrhea, adverse events related to 17-DMAG ([2]; Grade 2): 1 | Dry eye, adverse events related to 17-DMAG ([2]; Grade 2): 2 | Eye (herpes simplex), adverse events related to 17-DMAG ([2]; Grade 2): 1 | Fatigue, adverse events related to 17-DMAG ([2]; Grade 2): 2 | Fever, adverse events related to 17-DMAG ([2]; Grade 2): 1 | Keratitis, adverse events related to 17-DMAG ([2]; Grade 2): 2 | Nausea, adverse events related to 17-DMAG ([2]; Grade 2): 1 | Pain, Joint, adverse events related to 17-DMAG ([2]; Grade 2): 2 | Vomiting, adverse events related to 17-DMAG ([2]; Grade 2): 4 | ALT (hepatic), adverse events related to 17-DMAG ([2]; Grade 3): 1 | AST (hepatic), adverse events related to 17-DMAG ([2]; Grade 3): 1 | Acidosis, adverse events related to 17-DMAG ([2]; Grade 3): 1 | Creatinine, adverse events related to 17-DMAG ([2]; Grade 3): 1 | Dehydration, adverse events related to 17-DMAG ([2]; Grade 3): 1 | Diarrhea, adverse events related to 17-DMAG ([2]; Grade 3): 1 | Fatigue, adverse events related to 17-DMAG ([2]; Grade 3): 1 | Hyponatraemia, adverse events related to 17-DMAG ([2]; Grade 3): 1 | Lymphopenia, adverse events related to 17-DMAG ([2]; Grade 3): 1 | Thrombocytopenia, adverse events related to 17-DMAG ([2]; Grade 3): 1 | γGT (hepatic), adverse events related to 17-DMAG ([2]; Grade 3): 1 | AST (hepatic), adverse events related to 17-DMAG ([2]; Grade 4): 1 | Hypotension, adverse events related to 17-DMAG ([2]; Grade 4): 1 | Renal failure, adverse events related to 17-DMAG ([2]; Grade 5): 1 | Tolerability ([2]; doses ≤ 80mg/m^2): well tolerated | Maximum tolerated dose (MTD) ([2]; weekly IV, patients with advanced solid tumors): 80 mg/m^2 | Recommended Phase II dose ([2]; weekly, IV): 80 mg/m^2 | Mean plasma HSP72 change between dose levels (HSP72; 24 hours after 17-DMAG, compared with first dose cohort): did not differ | Dose at which HSP72 induction was detected in PBMC (HSP72; ELISA (DELFIA), 24 hours after 17-DMAG): ≥ 20 mg/m^2 | Mean HSP72 plasma level post 17-DMAG (HSP72; all other patients (without DLT)): 86 ± 140 fmol/mL | Highest HSP72 plasma levels post 17-DMAG (HSP72; the 2 patients with DLT (106 mg/m^2), individual values): 1250 fmol/mL and 5610 fmol/mL | Half life ([3]; dose 40.0 mg/m^2, 1 hr IV infusion, 3 patients): 21.5 ± 4.3 (19.7) hr | Half life ([3]; dose 80.0 mg/m^2, 1 hr IV infusion, 8 patients): 27.8 ± 7.1 (25.4) hr | Cmax ([3]; human, intravenous, 80 mg/m2): 2680 nM | Vd ([3]; human, intravenous, 80 mg/m2): 385 L | clearance ([3]; human, intravenous, 80 mg/m2): 315 mL/min | AUC ([3]; human, iv, 2.5 mg/m^2): 0.581 ± 0.236 µM·h | Cmax ([3]; human, iv, 2.5 mg/m^2): 64.1 ± 19.7 nM | clearance ([3]; human, iv, 2.5 mg/m^2): 218 mL/min | half-life ([3]; human, iv, 2.5 mg/m^2): 25.2 ± 12.9 h | AUC ([3]; human, iv, 5 mg/m^2): 0.864 ± 0.651 µM·h | Cmax ([3]; human, iv, 5 mg/m^2): 85.4 ± 55.2 nM | clearance ([3]; human, iv, 5 mg/m^2): 858 mL/min | half-life ([3]; human, iv, 5 mg/m^2): 18.4 ± 7.5 h | AUC ([3]; human, iv, 20 mg/m^2): 3.73 ± 2.04 µM·h | Cmax ([3]; human, iv, 20 mg/m^2): 480 ± 176 nM | clearance ([3]; human, iv, 20 mg/m^2): 345 mL/min | half-life ([3]; human, iv, 20 mg/m^2): 28.7 ± 14.2 h | AUC ([3]; human, iv, 40 mg/m^2): 6.51 ± 3.22 µM·h | Cmax ([3]; human, iv, 40 mg/m^2): 957 ± 248 nM | clearance ([3]; human, iv, 40 mg/m^2): 322 mL/min | AUC ([3]; human, iv, 80 mg/m^2): 12.7 ± 2.87 µM·h | Cmax ([3]; human, iv, 80 mg/m^2): 2680 ± 1320 nM | clearance ([3]; human, iv, 80 mg/m^2): 315 mL/min | AUC ([3]; human, iv, 106 mg/m^2): 32.3 ± 16.3 µM·h | Cmax ([3]; human, iv, 106 mg/m^2): 3750 ± 1370 nM | clearance ([3]; human, iv, 106 mg/m^2): 213 mL/min | half-life ([3]; human, iv, 106 mg/m^2): 24.7 ± 1.8 h | IC50 [4]: 63 nM | Time on treatment before PD (advanced solid tumors; patient with CRPC and complete response, 5mg/m^2 escalated to 20mg/m^2): 124 weeks | Best tumor response (advanced solid tumors; patient with CRPC, 5mg/m^2 escalated to 20mg/m^2, confirmed by CT and PSA): complete response | Time on study with stable disease (advanced solid tumors; patient with CRPC, 20mg/m^2): 59 weeks | Time on study with stable disease (advanced solid tumors; patient with chondrosarcoma, 5mg/m^2 escalated to 20mg/m^2): 28 weeks | Time on study with stable disease (advanced solid tumors; patient with clear cell renal cancer, 80mg/m^2): 76 weeks | Time on treatment before PD (advanced solid tumors; patient with metastatic melanoma and partial response, 40mg/m^2): 159 weeks | Best tumor response (advanced solid tumors; patient with metastatic melanoma, 40mg/m^2): partial response | Patients with progressive disease (PD) (advanced solid tumors; twenty patients evaluable, all dose levels): Nine | Dose at which transient HSP72 induction (< 24 hours) was detected in PBMCs (HSP90 [5]): ≥ 5 mg/m^2 | Dose at which CDK4 depletion was demonstrated in PBMC (HSP90 [5]; some patients): ≥ 80 mg/m^2
